# Laboratory results published in ChEMBL document CHEMBL2346559, “Optimization of benzoxazole-based inhibitors of Cryptosporidium parvum inosine 5'-monophosphate dehydrogenase” (J Med Chem, 2013).
# Tests used:
# Toxoplasma gondii = experiment: Antiparasitic activity against transgenic Toxoplasma gondii expressing Cryptosporidium parvum IMPDH; format: functional, organism-based
# Procedure, shortened: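 Engineered T. gondii strain that depends on CpIMPDH for guanine nucleotide synthesis, run alongside the wild-type RH strain, whose native eukaryotic IMPDH also gauges host-cell cytotoxicity. Antiparasitic EC50 is the average of three independent determinations unless otherwise stated, with some values from two determinations.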
# [1] = target: Inosine-5'-monophosphate dehydrogenase 2 (Homo sapiens, UniProt P12268); experiment: Inhibition of human IMPDH2
# [2] = target: T1, Inosine-5'-monophosphate dehydrogenase (Cryptosporidium parvum, UniProt Q8T6T2); experiment: Inhibition of Cryptosporidium parvum N-terminal His6-tagged IMPDH-mediated NADH production expressed in Escherichia coli BL21(DE3) preincubated for 5 mins prior to substrate addition by fluorescence assay in presence of BSA
# T1 sequence (Q8T6T2 whole entry): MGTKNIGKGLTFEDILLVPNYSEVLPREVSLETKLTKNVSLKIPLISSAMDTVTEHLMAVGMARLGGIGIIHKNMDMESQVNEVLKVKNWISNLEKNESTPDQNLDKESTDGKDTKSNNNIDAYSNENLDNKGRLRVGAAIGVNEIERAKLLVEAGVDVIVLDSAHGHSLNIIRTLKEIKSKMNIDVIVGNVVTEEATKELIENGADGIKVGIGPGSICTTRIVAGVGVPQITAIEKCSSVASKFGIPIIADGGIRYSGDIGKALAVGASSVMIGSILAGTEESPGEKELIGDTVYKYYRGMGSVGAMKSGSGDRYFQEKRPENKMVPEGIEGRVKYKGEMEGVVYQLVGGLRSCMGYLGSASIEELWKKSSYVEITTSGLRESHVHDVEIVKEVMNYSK
# Procedure, shortened: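 Same CpIMPDH fluorescence assay (10 nM enzyme, 300 μM NAD, 150 μM IMP, pH 8.0 Tris buffer, 25 °C, 5 min inhibitor preincubation), run with 0.05% fatty-acid-free BSA added to gauge nonspecific protein binding. Quadruplicate points; IC50 averaged over three determinations.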
# [3] = target: T1, Inosine-5'-monophosphate dehydrogenase; experiment: Inhibition of Cryptosporidium parvum N-terminal His6-tagged IMPDH-mediated NADH production expressed in Escherichia coli BL21(DE3) preincubated for 5 mins prior to substrate addition by fluorescence assay
# [4] = target: T2, Inosine-5'-monophosphate dehydrogenase (Cryptosporidium parvum) (UniProt Q8T6T2)
# T2 sequence (whole entry): T1 sequence (Q8T6T2 whole entry)
# [5] = target: T2, Inosine-5'-monophosphate dehydrogenase (Cryptosporidium parvum); remark: listed apart in the source
# Liver [6] = experiment: Half life in mouse liver microsomes by LC/MS/MS analysis; format: ADME, Microsome
# Procedure, shortened: (§1)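 Incubation with mouse liver microsomes at 37 °C, with and without NADPH. Percent of compound remaining measured at several time points; half-life from a fit to first-order decay.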
# Liver [7] = experiment: Half life in mouse liver microsomes by LC/MS/MS analysis in presence of NADPH; format: ADME, Microsome; procedure, shortened: as §1
Structure (SMILES),EC50 (Toxoplasma gondii),IC50 [1],IC50 [2],IC50 [3],Kis [4],Kis [5],t1/2 (Liver [6]),t1/2 (Liver [7])
C[C@H](Oc1cccc2ccccc12)C(=O)Nc1ccc2oc(-c3cncs3)nc2c1,300 nM,> 5 µM,4 nM,2.7 nM,0.9 nM,1.6 nM,–,–
C[C@@H](C(=O)Nc1ccc2oc(-c3ccncc3)nc2c1)c1ccccc1,400 nM,> 5 µM,28 nM,22.3 nM,40 nM,100 nM,130 min,43 min
CC(Oc1ccc(Cl)cc1Cl)C(=O)Nc1ccc2oc(-c3ccncc3)nc2c1 (stereo not given),650 nM,> 5 µM,120 nM,44 nM,33 nM,58 nM,–,–
C[C@H](Oc1cccc(Cl)c1Cl)C(=O)Nc1cc(Cl)c2oc(-c3ccncc3)nc2c1,–,> 5 µM,600 nM,240 nM,150 nM,210 nM,–,–
